As usually defined, the Ki is a dissociation constant, usually derived from enzyme kinetics or from competition with a known ligand.

The first test addresses T1, Plu2411 (Photorhabdus laumondii, UniProt Q7N4D0).
T1 sequence (Q7N4D0 1-259): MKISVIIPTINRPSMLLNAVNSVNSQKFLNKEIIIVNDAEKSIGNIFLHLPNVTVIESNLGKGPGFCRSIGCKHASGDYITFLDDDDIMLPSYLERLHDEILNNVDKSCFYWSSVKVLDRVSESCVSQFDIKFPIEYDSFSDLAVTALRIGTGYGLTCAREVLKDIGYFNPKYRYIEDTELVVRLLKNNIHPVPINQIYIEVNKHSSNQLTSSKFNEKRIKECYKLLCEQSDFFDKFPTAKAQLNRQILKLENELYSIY
Kind of test: LC/MS product detection, GT-only reaction. The class given is biochemical. The conditions noted are these: α-UDP-GlcNAc as substrate.
In the case of `O=c1ccn([C@@H]2O[C@H](COP(=O)(O)OP(=O)(O)O)[C@@H](O)[C@H]2O)c(=O)[nH]1` [UDP], the “LC/MS product detection, GT-only reaction” value was “In the GT-only reaction, we could detect UDP and free Glc-NAc products”.

The target in a further test is chicken egg white lysozyme (Gallus gallus, UniProt P00698). Kind of test: EnzChek fluorescent lysozyme assay, Dixon plot. The class given is biochemical.
Sequence of chicken egg white lysozyme (P00698 19-147): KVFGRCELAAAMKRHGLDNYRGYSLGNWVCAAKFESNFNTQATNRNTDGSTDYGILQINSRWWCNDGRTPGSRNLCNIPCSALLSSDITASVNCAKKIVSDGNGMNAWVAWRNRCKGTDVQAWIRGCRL
Details: not given
The method, boiled down: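 Substrate: fluorescein-labelled Micrococcus lysodeikticus cells (DQ lysozyme substrate). Run according to the kit's instructions. Ki values determined for oligosaccharide test compounds.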
Consider `CC(=O)N[C@H]1[C@@H]2OC[C@@H](O2)[C@@H](O[C@@H]2O[C@H](CO)[C@@H](O[C@@H]3O[C@H](CO)[C@@H](O)[C@H](O)[C@H]3NC(C)=O)[C@H](O)[C@H]2NC(C)=O)[C@@H]1O` [compound 2, 2], for which the affinity corresponds to a Ki of 170 ± 130 µM.
`CC(=O)N[C@H]1[C@@H]2OC[C@@H](O2)[C@@H](O[C@@H]2O[C@H](CO)[C@@H](O[C@@H]3O[C@H](CO)[C@@H](O[C@@H]4O[C@H](CO)[C@@H](O)[C@H](O)[C@H]4NC(C)=O)[C@H](O)[C@H]3NC(C)=O)[C@H](O)[C@H]2NC(C)=O)[C@@H]1O` [compound 3, 3] registered a Ki of 300 ± 270 µM.
On to `CC(=O)N[C@H]1[C@H](O[C@H]2[C@H](O)[C@@H](NC(C)=O)[C@@H]3OC[C@H]2O3)O[C@H](CO)[C@@H](O[C@@H]2O[C@H](COP(=O)(O)O)[C@@H](O)[C@H](O)[C@H]2N)[C@@H]1O` [compound 5, 5], for which the affinity, expressed as Ki, was 750 ± 410 µM.
Regarding `CC(=O)N[C@H]1[C@@H]2OC[C@@H](O2)[C@@H](O[C@@H]2O[C@H](CO)[C@@H](O)[C@H](O)[C@H]2NC(C)=O)[C@@H]1O` [compound 1, 1], the affinity, expressed as Ki, was 3590 ± 1290 µM.
`CC(=O)N[C@H]1[C@H](O[C@H]2[C@H](O)[C@@H](NC(C)=O)[C@@H]3OC[C@H]2O3)O[C@H](CO)[C@@H](O[C@@H]2O[C@H](CO)[C@@H](O)[C@H](O)[C@H]2N)[C@@H]1O` [compound 4, 4]: affinity was put at a Ki of 400 ± 230 µM.

These data come from publication PMC4224617 (Chemistry & biology, 2014).
